High-throughput results deposited in PubChem BioAssay by several laboratories.
miR-122 sensor – miR-122 inhibition in Huh7 cells | Huh7 miR-122 Renilla luciferase sensor, 48 h; neutral wells = 0, positive control = 100 | activation (reporter increase), % at 12.5 µM | 340,000 tested, 0.3% active;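 active = mean replicate activation score at least 90 and every replicate individually at or above 90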;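 note: higher luciferase means less miR-122 activity so hits act as miR-122 inhibitors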
Jurkat NFkB inh – lowers PMA/ionomycin-induced NF-kB signal in Jurkat cells; 330,000 tested, 0.53% active; PMA/ionomycin-induced NF-kB luciferase reporter, luminescence; AID 435003; inhibition, % at 4 µM; in the data active = inhibition above about 50%
NR2E3 ag-1 – agonists of human nuclear receptor NR2E3. Q9Y5X4. GST-NR2E3/biotin-RetCOR TR-FRET, 1536-well. inhibition of corepressor binding, % at 4.78 µM. 320,000 tested, 0.12% active;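 active = percent inhibition above the cutoff of mean plus 3 SD of all tested compounds, set per screening campaign, cut at about 20% in these data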;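 note: 0% = DMSO wells and 100% = biotin wells as full block of FRET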
Target sequence (Q9Y5X4 whole entry, looked up): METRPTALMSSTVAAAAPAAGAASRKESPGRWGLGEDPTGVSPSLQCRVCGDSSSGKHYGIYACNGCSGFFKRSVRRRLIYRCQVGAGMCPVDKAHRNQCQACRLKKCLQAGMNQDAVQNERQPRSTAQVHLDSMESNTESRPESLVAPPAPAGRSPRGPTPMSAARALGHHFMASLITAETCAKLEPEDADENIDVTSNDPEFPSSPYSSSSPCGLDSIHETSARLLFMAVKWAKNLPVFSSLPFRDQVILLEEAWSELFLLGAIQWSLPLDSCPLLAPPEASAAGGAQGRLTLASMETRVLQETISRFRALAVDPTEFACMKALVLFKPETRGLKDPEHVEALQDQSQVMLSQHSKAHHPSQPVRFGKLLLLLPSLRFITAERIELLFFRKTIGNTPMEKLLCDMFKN
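System: GST-tagged NR2E3 plus biotinylated RetCOR corepressor; Amount: 1.35 nM GST-tagged NR2E3 final; Dosing: single nominal compound dose of 4.8 µM; Schedule: 5 h incubation at 4 °C; Technique: TR-FRET with europium anti-GST and streptavidin-D2, 340 nm excitation; Controls: biotin wells as high control, 0.6% DMSO wells as low control.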
NR2E3 ag-2 – activates human NR2E3 receptor | CHO-S Gal4-NCOR/VP16-NR2E3 two-hybrid, luciferase | inhibition of corepressor binding, % at 3.98 µM | 360,000 tested, 0.35% active;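 active = inhibition above the mean of all tested compounds plus 3 SD, cut at about 70% in these data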;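 note: 0% = DMSO with NR2E3 transfected cells and 100% = cells lacking NR2E3 construct; higher means lower luciferase signal from less NR2E3 corepressor binding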
FGF22 binding-1 – FGF22 (human) thermal shift binding. Q9HCT0. recombinant FGF22 thermal shift, SYPRO orange fluorescence; percent of sucrose octasulfate shift, DMSO zero. activity (Tm shift, normalised), % at 9.99 µM. 340,000 tested, 1.5% active. AID 651658;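 active = mean Tm shift, scaled 0 neutral to 100 positive control, at about 1.3% or above, every replicate too, limit read from the data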
Target sequence (Q9HCT0 whole entry, looked up): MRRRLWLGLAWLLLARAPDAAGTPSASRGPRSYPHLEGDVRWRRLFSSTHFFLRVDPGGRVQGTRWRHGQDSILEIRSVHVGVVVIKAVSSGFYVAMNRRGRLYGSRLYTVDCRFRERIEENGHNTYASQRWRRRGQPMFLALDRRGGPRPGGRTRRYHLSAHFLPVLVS
697 NFkB inh – lowers PMA/ionomycin-induced NF-kB signal in 697 B cells; 697 B-cell NF-kB luciferase reporter, 16 h; 330,000 tested, 0.33% active; inhibition, % at 4 µM; AID 435022; in the data active = inhibition above about 35%
NR2E3 ag confirm-1 – confirmation of human NR2E3 nuclear receptor agonists; shares compounds with NR2E3 ag-1; cell-free NR2E3 corepressor release, TR-FRET, 5 h; activation (reported as inhibition), % at 3.98 µM; 360 tested, 39% active; AID 2379; in the data active = activation above about 20%
PPARg-NCOR2 ctr – releases PPARgamma from NCOR2 in NR2E3 counter-screen. shares compounds with NR2E3 ag-1. TR-FRET PPARg-NCOR2 coregulator interaction, biochemical. inhibition, % at 3.98 µM. 360 tested, 45% active. AID 504787; in the data active = inhibition above about 20%;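 note: 0% = DMSO vehicle and 100% = wells without protein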
Jurkat NFkB conf – lowers PMA/ionomycin-induced NF-kB signal in Jurkat cells; 2,700 tested, 27% active; shares compounds with Jurkat NFkB inh; inhibition, % at 4 µM; Jurkat NF-kB luciferase, 16 h;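 active = inhibition reaching about 45% at 4 µM in either replicate, limit read from the data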;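 note: plate controls were PMA/ionomycin stimulated DMSO wells for no effect and unstimulated DMSO wells for full effect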
NR2E3 ag confirm-2 – NR2E3 agonism confirmed in two-hybrid assay; shares compounds with NR2E3 ag-2; inhibition, % at 3.98 µM; 2,300 tested, 51% active; CHO-S mammalian two-hybrid NR2E3-NCOR, luciferase luminescence;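 active = average inhibition above a cutoff equal to the mean inhibition of all tested compounds plus one SD, cut at about 70% in these data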;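 note: 0% = DMSO in NR2E3 cells and 100% = DMSO in cells lacking NR2E3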
VP16 counter – counter-screen for NR2E3 agonists: GAL4-VP16 reporter inhibitors; 2,300 tested, 29% active; shares compounds with NR2E3 ag-2; CHO-S GAL4-VP16 luciferase reporter, luminescence; inhibition, % at 3.98 µM; AID 624379;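 active = mean inhibition above a cutoff equal to the average over all tested compounds plus one standard deviation, cut at about 70% in these data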;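 note: luciferase from a UAS reporter driven by GAL4-VP16 transactivation; 0% = DMSO with VP16-transfected cells and 100% = DMSO with cells lacking VP16; higher means less reporter light so more repression of VP16 activity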
FGF22 binding-2 – binds human FGF22 shifting its melting temperature | shares compounds with FGF22 binding-1 | recombinant FGF22 thermal shift, SYPRO orange fluorescence | thermal shift activity, °C (ΔTm) at 38 µM | 1,000 tested, 2% active | AID 720646;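 active = fitted rise in melting shift crosses a set limit at or below the top valid dose tested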
TSA no protein – counter-screen for FGF22 binders: compound-only thermal shift, no protein | compound-only SYPRO orange thermal shift counter-screen | AC50, µM (top dose mostly 38 µM) | shares compounds with FGF22 binding-1 | 1,000 tested, 2% active;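 active = rising signal whose fitted curve reaches the 0.54 level within the top valid dose, showing a melting point, actives reach about 13 µM in these data; inactive = the rest, including activity in the opposite direction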; note: value is where the raw curve crosses a fixed level and not half-maximal
* = called active by the depositor; i = inactive; . = not tested or not shown; [ ] = remark or other dose. Only some compounds are listed: those with a hit (about 2.2% of all), similar ones and a draw of the others.

SMILES | miR-122 sensor | Jurkat NFkB inh | NR2E3 ag-1 | NR2E3 ag-2 | FGF22 binding-1 | 697 NFkB inh | NR2E3 ag confirm-1 | PPARg-NCOR2 ctr | others
Cc1ccc(C(=O)Nc2cccc(C(=O)NCc3ccco3)c2)cc1 | 6.9 | 1.3 | -0.3 | 55.8 | . | -9.6 | . | . | NR2E3 ag confirm-2=18.7;VP16 counter=-4.0
COc1ccc(C(=O)NC(=S)Nc2ccccc2[N+](=O)[O-])cc1OC | . | 2.3 | -2.1 | -20.0 | 0.3 | 12.6 | . | .
O=C(CCl)Nc1c(C(=O)Nc2ccc3c(c2)OCCO3)oc2ccccc12 | -8.8 | -89.3 | 2.3 | 50.6 | 0.0 | -155.7 | . | . | NR2E3 ag confirm-2=-100.5;VP16 counter=-8.3
Cc1cccc(C(=O)OCC(=O)c2c(N)n(CC(C)C)c(=O)n(C)c2=O)c1[N+](=O)[O-] | . | 33.8 | -0.1 | 50.3 | -1.1 | 6.3 | . | . | NR2E3 ag confirm-2=39.6;VP16 counter=44.7
N#CC(C#N)=C1NC(N)=C(C#N)C(c2ccccc2)=C1C#N | . | 6.4 | 47.7* | -42.2 | 2.1* | -1.5 | 44.8* | 40.4* | FGF22 binding-2=0.145;TSA no protein=i
COc1ccccc1NC(=O)N[C@@H]1C=C[C@@H](CC(=O)N2CCC(Cc3ccccc3)CC2)O[C@@H]1CO | . | . | . | . | 0.0 | . | . | .
N#Cc1c(-c2ccco2)nc(SCc2ccc(F)cc2)[nH]c1=O | -2.5 | -27.7 | 40.1* | 26.9 | -0.2 | -12.0 | 10.3 | 58.9*
Cc1onc(-c2c(F)cccc2Cl)c1C(=O)Nc1nnc(C(F)(F)F)s1 | . | 10.4 | 22.9* | 91.7* | -0.4 | -10.9 | 19.7* | -10.8 | NR2E3 ag confirm-2=95.8*;VP16 counter=76.7*
COc1ccc(NC(=O)Nc2ccc3c(c2)[C@H]2C[C@H](CC(=O)N4CCc5ccccc5C4)O[C@@H](CO)[C@H]2O3)cc1 | -4.7[16.7 µM] | . | . | . | 0.3 | . | . | .
COc1ccc(C(=O)NNC(=O)C(Cc2ccc(O)cc2)NC(=O)c2ccccc2NC(=O)c2ccc(OC)cc2)cc1 (stereo not given) | -0.7 | 7.3 | 39.9* | 12.6 | . | 10.8 | 21.9* | -4.8
N#CC1=C(N)SC(N)=C(C#N)C1c1c(Cl)cccc1Cl | 4.2 | -1.2 | 40.0* | -7.3 | . | -0.7 | 2.5 | 25.7*
Cc1cc(C)c2c(N)c(C(=O)Nc3ccc(F)cc3)sc2n1 | 58.4 | -155.4 | 3.9 | -184.7 | 0.0 | -154.2 | . | . | Jurkat NFkB conf=-32.1
COc1cccc2cc(C(=O)C3=C(O)C(=O)N(CCN4CCOCC4)C3c3cccc(Cl)c3)oc12 (stereo not given) | -6.7 | 15.8 | 28.1* | -9.7 | -0.1 | 1.9 | 12.9 | 16.8
O=C(Nc1ccc2c(c1)[C@H]1C[C@@H](CC(=O)N3CCOCC3)O[C@H](CO)[C@H]1O2)C1CCC1 | 1.1[16.7 µM] | . | . | . | -0.2 | . | . | .
N#Cc1ccc(Cl)cc1NC(=O)COC(=O)c1ccc2c(c1)OCCO2 | 7.4 | -20.9 | 35.5* | 3.8 | . | -27.3 | 38.6* | 40.7*
CC(=O)Nc1ccc2nc(NC(=O)COc3ccccc3C)sc2c1 | -3.5 | -12.0 | 3.6 | -31.3 | -0.1 | -1.6 | . | .
Cc1ccc(C2C(C#N)=C(N)SC(N)=C2C#N)o1 | . | -4.8 | 32.0* | . | . | -2.0 | 23.8* | 35.0*
Cc1ccc(S(=O)(=O)Nc2nc3ccccc3nc2NCc2ccco2)cc1C | 17.5 | 5.9 | -0.3 | 49.2 | . | -65.4 | . | . | NR2E3 ag confirm-2=22.1;VP16 counter=20.5
O=C(C1=C(O)C(=O)N(CCN2CCOCC2)C1c1cccs1)c1cc2ccccc2o1 (stereo not given) | -1.1 | -6.2 | 30.5* | -32.9 | 0.1 | -1.6 | 30.9* | 33.9*
Cc1nc2ccc(Br)cc2c(-c2ccccc2)c1C(=O)O | . | 8.3 | 46.5* | 0.9 | 29.3* | 7.6 | 58.6* | 54.0* | FGF22 binding-2=0.106;TSA no protein=i
CCn1nc(C)c(CNC(=O)c2ccc(OC3CCN(Cc4ccccn4)CC3)cc2)c1C | -4.4 | 65.0* | . | 79.2* | -0.1 | 11.1 | . | . | Jurkat NFkB conf=56.8*;NR2E3 ag confirm-2=56.9;VP16 counter=60.1
COc1ccc(-c2cc(C)no2)cc1S(=O)(=O)N1CCN(c2cccc(C)c2)C(C)C1 (stereo not given) | . | 34.1 | -3.8 | -20.8 | -0.1 | -60.1 | . | .
C[C@H](CO)N1C[C@H](C)[C@@H](CN(C)C(=O)Nc2cccc3ccccc23)Oc2ccc(NC(=O)CCC(F)(F)F)cc2CC1=O | 1.6[16.7 µM] | . | . | . | 0.2 | . | . | .
S=C(c1ccc(-c2cccc(Cl)c2)o1)N1CCCCC1 | . | -165.9 | 30.2* | -148.6 | -0.2 | -178.0 | 17.4 | 10.7 | Jurkat NFkB conf=-90.2
O=C(c1cccc(F)c1)N1CC2(C1)[C@@H](c1ccccc1)[C@@H](CO)N2C(=O)C1CCCCC1 | . | . | . | . | -0.2 | . | . | .
COc1ccc(NC(=O)Nc2cccc3c2O[C@H](CN(C)S(C)(=O)=O)[C@@H](C)CN([C@@H](C)CO)C3=O)cc1 | 3.3[16.7 µM] | . | . | . | -0.1 | . | . | .
C[C@H]1CN([C@@H](C)CO)C(=O)CCCn2cc(nn2)CO[C@H]1CN(C)Cc1ccc2c(c1)OCCN2C | 1.5[16.7 µM] | . | . | . | -0.3 | . | . | .
CC(C)c1nc2sc3c(=O)[nH]c(=S)[nH]c3c2c2c1CCCC2 | -4.6 | -2.3 | 23.7* | -19.1 | 0.0 | -12.7 | 44.7* | 43.6*
